# IDH1 mut inh – inhibitors of IDH1 R132H reductase, primary screen, biochemical, plate reader, single point | inhibition, % at 10 µM | diaphorase/resazurin fluorescence, 60 min | Isocitrate dehydrogenase [NADP] cytoplasmic (Homo sapiens), O75874 | 70,000 compounds, 0.18% hits; in the data active = inhibition above about 34%; inconclusive = no clear call, values can overlap the other calls; inactive = below about 11%;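 note: 0% = DMSO and 100% = no enzyme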
# Pf Dd2 growth – P. falciparum Dd2 growth inhibitors, primary screen, SYBR Green fluorescence, single dose replicates. 94,000 compounds, 2.3% hits. 72 h; hits give low values. AID 1159554, 2015. activity change, % at 10 µM; in the data active = activity change below about -80%; inconclusive = no clear call, values can overlap the other calls
# GASC1 inh – inhibitors of GASC-1 (KDM4C) histone demethylase, primary screen, biochemical, single concentration HTS; inhibition, % at 12.5 µM; 96,000 compounds, 0.15% hits; GST-KDM4C 2-372, H3K9me3 peptide, LANCE TR-FRET; AID 720574, 2013; Lysine-specific demethylase 4C (Homo sapiens), Q9H3R0;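 active = mean replicate inhibition above about 25%, with at least 55% of replicates also reaching it, limit read from the data, passing the limit was not always enough; inconclusive = only one of those two conditions met; inactive = neither condition met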
# Target sequence (Q9H3R0 2-372 limits assumed): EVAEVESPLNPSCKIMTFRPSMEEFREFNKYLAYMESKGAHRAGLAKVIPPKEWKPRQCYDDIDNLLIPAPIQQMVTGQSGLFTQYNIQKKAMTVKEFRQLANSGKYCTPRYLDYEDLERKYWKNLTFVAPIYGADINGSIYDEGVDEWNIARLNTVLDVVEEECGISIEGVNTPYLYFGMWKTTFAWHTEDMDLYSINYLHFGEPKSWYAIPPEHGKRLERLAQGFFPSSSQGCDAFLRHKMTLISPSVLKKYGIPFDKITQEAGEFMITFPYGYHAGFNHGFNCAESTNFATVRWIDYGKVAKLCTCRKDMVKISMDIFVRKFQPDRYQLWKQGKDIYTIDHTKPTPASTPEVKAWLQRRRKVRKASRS
#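 Material: N-terminal GST-fused human GASC-1 (KDM4C) fragment, residues 2-372. Input: 10 nM enzyme. Incubation: enzyme reaction 30 min, then detection 60 min, both room temperature. Doses: one test concentration per compound. Read-out basis: inhibition from TR-FRET ratio decrease. Detection: LANCE TR-FRET, excitation 340 nm, emissions 618 and 671 nm.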
# T cruzi growth-1 – T. cruzi intracellular proliferation inhibitors, primary screen, cell-based, beta-gal Tulahuen parasites, NIH3T3 host, luminescence; T. cruzi beta-gal in NIH3T3, GalScreen luminescence, 90 h; 77,000 compounds, 5.9% hits; inhibition, % at 8.34 µM;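 active = mean inhibition above about 93%, with at least 55% of replicates each passing it, limit read from the data, passing the limit was not always enough; inconclusive = only one of those two conditions holds; inactive = neither condition holds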
# T cruzi growth-2 – T. cruzi intracellular proliferation inhibitors, confirmation, cell-based, NIH3T3 host, beta-gal parasite, luminescence, cherry-pick; T. cruzi beta-gal in NIH3T3, GalScreen luminescence, 90 h; inhibition, % at 8.35 µM; AID 651739, 2012; 5,600 compounds, 72% hits; shares compounds with T cruzi growth-1;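 active = mean replicate inhibition above about 95% and at least 55% of replicates individually reaching it, limit read from the data; inconclusive = only one of the two criteria is met; inactive = neither criterion is met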
# T cruzi growth-3 – inhibitors of intracellular T. cruzi replication, confirmation, NIH3T3 host cells, beta-gal parasites, cherry-pick, set 2. shares compounds with T cruzi growth-1. T. cruzi beta-gal in NIH3T3, GalScreen luminescence, 90 h. inhibition, % at 2.09 µM. 5,600 compounds, 21% hits;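 active = mean inhibition above about 95%, with at least 55% of replicates also reaching it, limit read from the data; inconclusive = meets just one of the two conditions; inactive = meets neither condition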;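 note: plate controls were neutral control median for no effect and positive control median for full effect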
# 3T3 cytotox – cytotoxicity in mouse NIH/3T3 fibroblasts, confirmation, cytotoxicity control for T. cruzi proliferation inhibitor project, cell-based, cherry-pick, single point | shares compounds with T cruzi growth-1 | AID 651742, 2012 | 5,600 compounds, 14% hits | cytotoxicity (signal decrease), % at 8.35 µM | NIH/3T3 viability, CellTiter-Glo ATP luminescence, 90 h;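 active = mean signal decrease across replicates above about 35% based on untreated-well scatter, with enough replicates individually passing, limit read from the data; inconclusive = no rule stated though some were filed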;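 note: 0% = median of neutral control wells and 100% = median of positive control wells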
# 3T3 cytotox 2 – NIH/3T3 fibroblast cytotoxicity, confirmation, cytotoxicity control, cell-based, cherry-pick, single point, set 2; shares compounds with T cruzi growth-1; NIH/3T3 viability, CellTiter-Glo ATP luminescence, 90 h; inhibition, % at 24.9 µM; 5,600 compounds, 56% hits; AID 651744, 2012;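 active = mean loss of cell viability signal at or above a set limit, and enough replicates individually reaching it; inconclusive = meets only the mean limit or only the replicate share; inactive = meets neither condition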;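 note: 0% = median of neutral control wells and 100% = median of positive control wells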
# * = called active by the depositor; ? = inconclusive; . = no result shown. Most compounds without a hit are left out; they make up all but 5.9% or so of the library.
SMILES,IDH1 mut inh,Pf Dd2 growth,GASC1 inh,T cruzi growth-1,T cruzi growth-2,T cruzi growth-3,3T3 cytotox,3T3 cytotox 2
O=C(Nc1ccccc1)N1CCCCN2[C@H](CO)[C@H](c3ccc(-c4ccncc4)cc3)[C@H]2C1,.,-13,-1,96*,94,65,-27,-4
COC(=O)[C@H]1[C@H](CO)[C@H]2Cn3c(ccc(-c4cccc(OC)c4)c3=O)[C@H]2N1CC1CC1,.,0,4,75,.,.,.,.
O=C(C[C@@H]1CC[C@H]2[C@@H](COC[C@@H](O)CN2S(=O)(=O)c2cccc(Cl)c2)O1)Nc1ccc(-c2ccccc2)cc1,.,-3,0,110*,101*,53,8,103*
CN(C)CC#Cc1ccc([C@H]2[C@H](CO)N3CCCCN(C(=O)Nc4cc(F)ccc4F)C[C@@H]23)cc1,.,-55,5,105*,99*,43,24,58*
O=C(C[C@H]1CC[C@@H]2[C@H](COC[C@@H](O)CN2C(=O)Nc2ccc(Cl)c(Cl)c2)O1)NCc1ccc(Cl)cc1,.,5,0,102*,100*,-12,38*,56*
C[C@@H]1CN([C@H](C)CO)S(=O)(=O)c2ccc(C#CC(C)(C)O)cc2O[C@@H]1CN(C)Cc1ccc(-c2ccccc2)cc1,.,-63,1,125*,83,110*,45*,107*
C[C@@H]1CN([C@@H](C)CO)C(=O)CCCn2nncc2CO[C@@H]1CN(C)Cc1ccc(C(=O)Nc2ccccc2N)cc1,.,0,0,82,.,.,.,.
C[C@@H]1CN([C@H](C)CO)S(=O)(=O)c2ccc(C3=CCCC3)cc2O[C@H]1CN(C)Cc1ccncc1,2,-65,-1,115*,98*,104*,68*,76*
O=C(c1cnccn1)N1CC[C@@H]2[C@H]1c1cc(-c3cccc(F)c3)ccc1N[C@@H]2CO,.,10,0,101*,104*,74,26,41*
C=CCn1c(SCC(N)=O)nnc1-c1ccco1,0,.,.,.,.,.,.,.
C[C@@H]1CN([C@@H](C)CO)C(=O)c2cc(NC(=O)Nc3cccc4ccccc34)ccc2O[C@@H]1CN(C)Cc1ccc(C(F)(F)F)cc1,0,33,-1,106*,106*,107*,53*,46*
C[C@H](CO)N1C[C@H](C)[C@@H](CN(C)Cc2ccncc2)Oc2c(NC(=O)Nc3ccccc3)cccc2C1=O,8,4,.,-23,.,.,.,.
CN(C[C@H]1N[C@@H](CO)[C@@H]1c1ccc(-c2cccnc2)cc1)C(=O)c1ccccc1,.,-14,-1,85,.,.,.,.
O=C(c1cccc(F)c1)N1CCCCN2[C@H](CO)[C@H](c3ccc(-c4ccccc4)cc3)[C@@H]2C1,.,-7,-1,102*,113*,89,16,11
CCCNC(=O)N(C)C[C@H]1Oc2cc(-c3cccnc3)ccc2S(=O)(=O)N([C@@H](C)CO)C[C@@H]1C,0,-1,0,?,?,77,15,6
O=S(=O)(c1cccs1)N1CCCCN2[C@H](CO)[C@@H](c3ccc(/C=C/c4ccccc4)cc3)[C@@H]2C1,.,8,1,97*,105*,42,26,23
O=C(N[C@H]1CC[C@H](CCNS(=O)(=O)c2ccc(F)cc2)O[C@@H]1CO)c1cccnc1,0,6,0,-30,.,.,.,.
CC(=O)N1CCCCN2[C@@H](CO)[C@H](c3ccc(C#Cc4ccccc4F)cc3)[C@@H]2C1,.,-4,-2,88,.,.,.,.
CN1[C@@H](CO)[C@@H]2c3ccccc3N(C(=O)Nc3ccccc3F)C[C@@H]21,.,-3,0,15,.,.,.,.
CCOC(=O)c1c(NC(=O)CSc2nc(C)cc(C(F)(F)F)n2)sc(C)c1C,0,.,.,.,.,.,.,.
Cc1ccc(S(=O)(=O)Nc2ccc3c(c2)C(=O)N([C@@H](C)CO)C[C@@H](C)[C@@H](CN(C)S(=O)(=O)c2ccccc2)OCCCC[C@H](C)O3)cc1,1,-75,.,97*,102*,42,-20,17
CC(C)NC(=O)N(C)C[C@H]1Oc2c(NC(=O)C3CC3)cccc2C(=O)N([C@H](C)CO)C[C@H]1C,1,-1,-1,97*,59,-10,-3,-21
C[C@@H]1CCCCO[C@@H](CN(C)C(=O)NC2CCCCC2)[C@H](C)CN([C@@H](C)CO)C(=O)c2cc(NS(=O)(=O)c3ccc(Cl)cc3)ccc2O1,1,-7,0,93,.,.,.,.
O=C(O)COc1cccc(-c2ocnc2-c2nc(-c3ccccc3)c(-c3ccccc3)o2)c1,2,.,.,.,.,.,.,.
C[C@@H]1CCCCO[C@H](CN(C)C(=O)Nc2cccc3ccccc23)[C@H](C)CN([C@@H](C)CO)C(=O)c2cc(NC(=O)c3ccccc3)ccc2O1,0,-65,-1,101*,109*,70,-7,-5
Cn1cnc(S(=O)(=O)N2CC[C@@H]3[C@H](CO)Nc4ccc(-c5ccccc5)cc4[C@@H]32)c1,.,-30,-1,101*,102*,48,10,-1
C[C@H]1CN([C@@H](C)CO)C(=O)c2cc(NS(=O)(=O)c3ccc(Cl)cc3)ccc2O[C@H]1CN(C)Cc1ccccc1,-1,-27,0,23,.,.,.,.
COc1ccc2c3c(n(C)c2c1)[C@H](CO)N(C(=O)C1CCOCC1)CC31CCN(C)CC1,.,33,.,.,.,.,.,.
C/C=C/c1ccc2c(c1)O[C@@H](CN(C)Cc1ccncc1)[C@H](C)CN([C@@H](C)CO)S2(=O)=O,0,-53,2,108*,108*,105*,32,57*

# Compound activity (PubChem)
